High-throughput results as filed in PubChem BioAssay.
Most compounds without a hit are left out; they make up all but 2% or so of the library.
NR2E3 ag-1 – inhibitors of NR2E3-RetCOR corepressor binding, primary screen, NR2E3 agonist project, biochemical, TR-FRET, GST-NR2E3, biotin-RetCOR; Photoreceptor-specific nuclear receptor (Homo sapiens), Q9Y5X4; 1536-well; inhibition of corepressor binding, % at 4.78 µM; 0.12% of 320,000 active;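 active = percent inhibition above the cutoff of mean plus 3 SD of all tested compounds, set per screening campaign, cut at about 20% in these data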;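 also: 0% = DMSO wells and 100% = biotin wells as full block of FRET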
Target sequence (Q9Y5X4 whole entry, looked up): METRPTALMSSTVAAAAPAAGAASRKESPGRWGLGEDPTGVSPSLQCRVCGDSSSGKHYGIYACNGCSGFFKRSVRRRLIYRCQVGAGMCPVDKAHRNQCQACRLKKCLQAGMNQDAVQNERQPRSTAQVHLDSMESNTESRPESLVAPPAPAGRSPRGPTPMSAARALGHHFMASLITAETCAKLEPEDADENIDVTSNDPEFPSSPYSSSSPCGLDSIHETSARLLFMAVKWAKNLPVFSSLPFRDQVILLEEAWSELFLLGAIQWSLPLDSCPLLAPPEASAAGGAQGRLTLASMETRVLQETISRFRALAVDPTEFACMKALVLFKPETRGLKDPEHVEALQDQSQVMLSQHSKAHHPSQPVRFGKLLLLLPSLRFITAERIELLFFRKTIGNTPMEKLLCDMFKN
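Material: NR2E3–RetCOR corepressor complex / Incubation: Compound–protein incubation for 5 h at 4 °C / Dosing: compound at 4.8 µM, single dose / Detection: time-resolved FRET / Benchmarks: high control biotin, low control 0.6% DMSO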
Neddylation inh – inhibitors of cullin neddylation, primary screen, biochemical, TR-FRET, uHTS, NAE and Ubc12; 0.58% of 360,000 active; calls only at 25 µM; NEDD8-conjugating enzyme Ubc12 (Homo sapiens) + NEDD8-activating enzyme E1 regulatory …; in the data active = inhibition above about 36%
NR1D1 modulator – modulators of Rev-erb alpha DNA binding, primary screen, biochemical, FITC-DNA, fluorescence polarization, uHTS; activity, % at 10 µM; AID 1259318, 2017; Nuclear receptor subfamily 1 group D member 1 (Homo sapiens), P20393; 0.79% of 370,000 active; Rev-erbα–FITC-DNA binding, 90 min;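 active = activity above about 14%, limit read from the data; passing the limit was not always enough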;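 also: 0% = DMSO wells with 35 nM protein and 100% = DMSO wells with 750 nM protein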
NR2E3 ag-2 – NR2E3 agonists in two-hybrid cells, primary screen, cell-based, luminescence, CHO-S, Gal4-NCOR/VP16-NR2E3. Photoreceptor-specific nuclear receptor (Homo sapiens), Q9Y5X4. luciferase. inhibition of corepressor binding, % at 3.98 µM. 0.35% of 360,000 active;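 active = inhibition above the mean of all tested compounds plus 3 SD, cut at about 70% in these data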;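 also: 0% = DMSO with NR2E3 transfected cells and 100% = cells lacking NR2E3 construct; higher means lower luciferase signal from less NR2E3 corepressor binding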
PG9 Ab binder – binders of HIV-1 gp120 antibody PG9, primary screen, biochemical, TR-FRET; 0.43% of 360,000 active; HIV-1 gp120 / PG9 antibody interaction; inhibition, % at 6.7 µM; TR-FRET gp120-PG9 antibody binding; in the data active = inhibition above about 8.5%
Neddyl inh conf – blockade of NEDD8 conjugation to cullin – biochemical, TR-FRET, single concentration, confirmation; 13% of 1,800 active; shares compounds with Neddylation inh; TR-FRET cullin neddylation biochemical assay; AID 652217, 2013; calls only at 25 µM; in the data active = inhibition above about 40%;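 also: neddylation substrate is the cullin 1 ring ligase complex with SKP2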
* = called active by the depositor; i = inactive; / = no result shown; + = active, no number.

SMILES	NR2E3 ag-1	Neddylation inh	NR1D1 modulator	NR2E3 ag-2	PG9 Ab binder	Neddyl inh conf
COc1ccc(C2CC(c3ccccc3)=NN2C(=O)COC(=O)/C=C/c2ccc(O)c(OC)c2)cc1 (stereo not given)	2	+	10	-2	-1	i
COc1ccc(N2C(=O)c3ccccc3NC23CCC(C)CC3)cc1 (stereo not given)	5	+	-3	-56	-2	/
Cc1nc(N2CCN(c3ccccn3)CC2)c2c(C)c(C(=O)Nc3ccc(Cl)cc3)sc2n1	4	i	11	-15	0	/
COc1ccc2cc(OCC(=O)NNC(=O)Nc3ccc(OC)c(OC)c3)ccc2c1	-1	i	1	-6	-2	/
CCC(C)NC(=O)CN1c2cccc3cccc(c23)S1(=O)=O (stereo not given)	0	+	1	-23	0	i
CSc1nc2nccc(-c3ccc4c(c3)OCO4)n2n1	5	+	-6	7	0	i
COc1ccc(S[C@]2(C(=O)NCCc3ccccc3)CC(=O)N[C@@H]2c2ccc(OC)cc2)cc1	/	/	6	/	/	/
Cc1cc(C)n2nc(-c3cnn(C)c3C(F)(F)F)cc2n1	-2	+	2	-37	0	+
Nc1cccc(-c2ccc(CO)o2)c1	-2	+	0	-19	-1	i
COc1ccccc1NC(=O)N1CCN(c2cccc(C(F)(F)F)c2)CC1	2	i	0	-20	0	/
COc1ccc(S(=O)(=O)Nc2nc3ccccc3nc2NCC2CCCO2)cc1 (stereo not given)	0	i	7	-8	-1	/
CC(=O)Nc1ccc(NC(=O)c2cc(-c3ccc(C)cc3O)n[nH]2)cc1	0	+	-16	-27	2	+
CCOc1ccc2[nH]c3ncccc3c(=O)c2c1	3	+	-1	22	-1	+
Cc1cccc(C2Nc3ccccc3C(=O)N2c2ccccc2)n1 (stereo not given)	1	/	3	-20	-1	/
CCCCn1c(OC(=S)N(CC)CC)cc(C)nc1=S	/	i	/	0	/	/
C/C(=N/NC(=O)c1ccoc1C)c1cccs1	/	/	0	/	/	/
CCOc1cc(OCC)cc(C(=O)N2CCC[C@H]2C(=O)N2CCC[C@H]2C(=O)NCc2cccc(OC)c2)c1	/	i	-2	-27	-6	/
O=c1[nH]cnc2sc3c(c12)CN(Cc1ccccc1)CC3	4	/	/	-63	/	/
O=C(CCC(=O)N1CCOc2ccccc21)Nc1ccccc1Cl	2	i	-3	8	-2	/
Cc1cc(C)n2nc3ccccc3c2n1	2	+	-4	-20	-2	i
CCN1C(c2ccc(F)cc2)=CS/C1=C(/C#N)c1nnc2n1-c1ccccc1SC2	/	i	-7	8	0	/
CCCCc1cc(=O)oc2c(C)c(OCC(=O)NCc3ccccn3)ccc12	-4	i	-5	-20	0	/
Cc1c(COC(=O)NC(C)C)c(COC(=O)NC(C)C)c2n1CS(=O)(=O)C2	/	/	-1	/	3	/
Cc1nc(N2CCN(C)CC2)c2c(C)c(C(=O)Nc3ccc(C)c(F)c3)sc2n1	0	i	1	-20	-4	/
CCOC(=O)N1CCC(c2cc(=O)n3[nH]ccc3n2)CC1	-2	+	6	5	1	/
SMILES	NR2E3 ag-1	Neddylation inh	NR1D1 modulator	NR2E3 ag-2	PG9 Ab binder	Neddyl inh conf
CSc1cnc2c(=O)n(C)c(=O)[nH]c2n1	0	+	-2	15	-2	/
O=S(=O)(CCN1CCN(c2ccccn2)CC1)c1ccc(F)cc1	1	i	1	-3	1	/
COc1cc(NC(=O)c2cc(-c3ccco3)on2)c(OC)cc1Cl	-5	+	0	-11	0	i
O=C(NNc1ccc([N+](=O)[O-])cc1)c1ccccc1Cl	-1	i	0	6	-2	/
COc1ccc(/C=N\NC(=O)c2ccc(-c3ccccc3)cc2)cc1COC(C)=O	-1	+	-2	-3	-3	i
COc1ccc(C(C)C)cc1-c1cccc2nncn12	/	+	5	-14	2	i
Cc1cc(-c2ccc(S(=O)(=O)NCc3ccc(F)cc3)cc2)on1	2	i	-2	24	0	/
CCc1ccc2oc(-c3ccc(OC)cc3)cc(=Nc3cccc(C(=O)O)c3)c2c1	-1	+	-11	-164	-1	i
COC(=O)c1sc(-c2ccccc2)cc1NC(=O)c1ccc(F)cc1	1	/	13	-12	-2	/
COc1ccc2cc(C(=O)C3CCCN(Cc4cnc(N5CCOCC5)s4)C3)ccc2c1 (stereo not given)	-3	+	/	-4	0	i
CS(=O)(=O)N1CCC[C@]2(CC[C@@H](CCC#N)O2)C1	/	/	-4	/	/	/
COC(=O)C[C@@H]1CC[C@H]2[C@@H](COc3ccc(NC(=O)Nc4ccccc4)cc3C(=O)N2C)O1	/	/	-2	/	/	/
COc1ccc(/C=N/NC(=O)c2ccc(N(C)S(=O)(=O)c3ccccc3)cc2)c(OC)c1	2	+	2	-3	0	i
COc1ccc(/C=C/C(=O)NCc2ccc3c(c2)OCO3)cc1OC	-4	+	-5	-6	-1	i
CC(C)Cn1c2nc3ccccc3nc2c2c(=O)n(CCN3CCOCC3)cnc21	2	+	1	-24	0	i
CC(C)[C@@H](CSc1ccccc1)N1CCN(Cc2ccccc2)CCC1=O	3	i	1	5	-1	/
CCCCC1OC23CCCCC2C(C#N)(C#N)C1(C#N)C(=N)O3 (stereo not given)	-1	+	4	-27	-2	/
O=c1ccc(/C=C/c2ccccc2)nn1Cc1ccc(F)cc1	-1	+	-1	-7	-2	i
Cc1ccc2cc(C#N)c(SCC(=O)NCc3ccco3)nc2c1	7	i	6	-12	0	/
O=C(C(O)c1ccccc1)N1CCN(S(=O)(=O)c2ccc(F)c(F)c2)CC1 (stereo not given)	/	i	-2	/	-1	/
COc1cc2cc(C(=O)N/N=C/c3ccccc3Cl)[nH]c2cc1OC	-1	/	6	-21	2	/
CCN(CC)S(=O)(=O)c1ccc(C(=O)Nc2ccc(C(F)(F)F)n(C)c2=O)cc1	6	i	4	-2	0	/
O=c1[nH]c2ccc(Cl)cc2c(-c2ccccc2)c1N1CCN(CCO)CC1	-1	/	-5	5	2	/
